We go through two compounds from ChEMBL document CHEMBL1151755, “Crystal structure of the peroxisome proliferator-activated receptor gamma (PPARgamma) ligand binding domain complexed with a novel partial agonist: a new region of the hydrophobic pocket could be exploited for drug design” (J Med Chem, 2008).

The structures appear in SMILES notation. Active and inactive are the calls of the source. The rule behind the calls is not given here.

Common to all, as to assay type: cell-based
Holding throughout (conditions): HepG2

Test [1] addresses T1, Peroxisome proliferator-activated receptor alpha (Homo sapiens) (UniProt Q07869).
T1 sequence (whole entry): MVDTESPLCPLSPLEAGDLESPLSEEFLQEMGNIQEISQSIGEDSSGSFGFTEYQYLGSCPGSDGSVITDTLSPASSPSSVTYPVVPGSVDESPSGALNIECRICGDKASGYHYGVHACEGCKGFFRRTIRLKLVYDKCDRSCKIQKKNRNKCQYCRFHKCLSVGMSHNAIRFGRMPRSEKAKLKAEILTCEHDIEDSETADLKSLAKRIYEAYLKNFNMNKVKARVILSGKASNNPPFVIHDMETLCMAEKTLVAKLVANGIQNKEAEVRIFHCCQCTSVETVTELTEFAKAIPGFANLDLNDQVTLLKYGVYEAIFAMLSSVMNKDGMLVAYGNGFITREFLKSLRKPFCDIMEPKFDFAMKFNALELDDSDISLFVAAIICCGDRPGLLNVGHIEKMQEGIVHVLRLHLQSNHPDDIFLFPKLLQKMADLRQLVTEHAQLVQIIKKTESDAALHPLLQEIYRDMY
In words: Agonist activity at human PPARalpha ligand binding domain expressed in human Hep G2 cells co-transfected with Gal4-DBD by luciferase reporter gene assay relative to Wy 14,643. The essentials:
(§1)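 HepG2 cells received the Gal4-receptor LBD construct (50 ng), pGal4UAS-luciferase (100 ng) and pCMVβ (300 ng) by calcium phosphate coprecipitation for 4 h. They were then treated in serum-free DMEM/F-12 with ligand or 0.1% ethanol for 20 h. Luciferase was normalized to β-galactosidase, and efficacy was expressed as percent of the Wy 14,643 maximum (100%). Values are mean ± SEM of 3–5 experiments in triplicate.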

Test [2] addresses T2, Peroxisome proliferator-activated receptor alpha (Mus musculus) (UniProt P23204).
T2 sequence (whole entry): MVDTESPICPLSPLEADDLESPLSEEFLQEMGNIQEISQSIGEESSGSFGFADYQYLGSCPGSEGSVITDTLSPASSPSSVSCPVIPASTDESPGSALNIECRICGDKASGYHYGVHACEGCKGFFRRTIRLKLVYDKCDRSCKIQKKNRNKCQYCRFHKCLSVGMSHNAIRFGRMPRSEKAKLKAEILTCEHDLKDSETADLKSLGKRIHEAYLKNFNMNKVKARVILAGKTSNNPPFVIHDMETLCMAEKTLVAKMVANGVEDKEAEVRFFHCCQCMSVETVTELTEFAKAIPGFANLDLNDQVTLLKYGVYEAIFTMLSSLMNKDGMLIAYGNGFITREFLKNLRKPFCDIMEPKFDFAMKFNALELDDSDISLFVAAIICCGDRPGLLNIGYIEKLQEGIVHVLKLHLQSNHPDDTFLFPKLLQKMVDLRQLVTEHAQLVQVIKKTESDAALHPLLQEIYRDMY
The test is described as follows: Agonist activity at mouse PPARalpha ligand binding domain expressed in human Hep G2 cells co-transfected with Gal4-DBD by luciferase reporter gene assay relative to Wy 14,643. In short, it runs like this: as §1

Test [3] concerns the target T3, Thyroid hormone receptor alpha (Homo sapiens) (UniProt P10827).
T3 sequence (whole entry): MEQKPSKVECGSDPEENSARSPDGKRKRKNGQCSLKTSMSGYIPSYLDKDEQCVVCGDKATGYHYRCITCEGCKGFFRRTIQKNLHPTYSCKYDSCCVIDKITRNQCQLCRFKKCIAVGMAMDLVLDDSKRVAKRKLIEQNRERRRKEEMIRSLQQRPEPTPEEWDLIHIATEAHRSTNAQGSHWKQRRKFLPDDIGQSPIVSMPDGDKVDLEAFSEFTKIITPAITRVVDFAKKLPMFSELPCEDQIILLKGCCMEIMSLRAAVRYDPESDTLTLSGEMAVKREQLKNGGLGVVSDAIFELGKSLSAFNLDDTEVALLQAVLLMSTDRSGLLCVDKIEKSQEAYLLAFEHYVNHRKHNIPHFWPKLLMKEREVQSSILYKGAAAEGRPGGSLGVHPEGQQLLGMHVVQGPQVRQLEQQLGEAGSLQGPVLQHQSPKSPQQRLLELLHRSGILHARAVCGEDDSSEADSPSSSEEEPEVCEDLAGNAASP
In words: Increase in transcriptional activity of TRalpha ligand binding domain expressed in human Hep G2 cells co-transfected with Gal4-DBD by luciferase reporter gene assay. The essentials:
(§2)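 HepG2 cells transfected for 4 h by calcium phosphate coprecipitation with 100 ng pGal4UAS-luciferase, 50 ng Gal4-LBD receptor vector and 300 ng CMV-β-galactosidase plasmid for normalization. Cells were washed in PBS, then refed with serum-free DMEM/F-12 containing penicillin/streptomycin and compound or 0.1% ethanol vehicle for 20 h. Luciferase read-out was normalized to β-galactosidase. Experiments were repeated at least three times.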

Test [4] concerns the target Nuclear receptor subfamily 4 group A member 2 (Homo sapiens) (UniProt P43354). The test is described as follows: Increase in transcriptional activity of Nurr1 ligand binding domain expressed in human Hep G2 cells co-transfected with Gal4-DBD by luciferase reporter gene assay. In short, it runs like this: as §2
Test [5] has as its target T4, Oxysterols receptor LXR-beta (Homo sapiens) (UniProt P55055).
T4 sequence (whole entry): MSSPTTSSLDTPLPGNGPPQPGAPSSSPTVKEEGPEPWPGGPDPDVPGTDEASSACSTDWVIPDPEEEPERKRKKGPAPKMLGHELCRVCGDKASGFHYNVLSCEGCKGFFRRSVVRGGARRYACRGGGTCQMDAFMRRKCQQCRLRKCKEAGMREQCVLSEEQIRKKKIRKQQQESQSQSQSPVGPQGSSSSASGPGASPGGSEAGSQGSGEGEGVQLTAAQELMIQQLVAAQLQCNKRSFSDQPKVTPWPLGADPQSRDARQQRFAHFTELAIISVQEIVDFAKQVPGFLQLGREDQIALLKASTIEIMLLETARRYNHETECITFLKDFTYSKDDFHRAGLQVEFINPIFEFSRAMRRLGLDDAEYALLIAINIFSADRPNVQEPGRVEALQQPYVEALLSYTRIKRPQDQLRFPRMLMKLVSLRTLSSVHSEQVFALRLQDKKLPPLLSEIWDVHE
In words: Increase in transcriptional activity of LXRbeta ligand binding domain expressed in human Hep G2 cells co-transfected with Gal4-DBD by luciferase reporter gene assay. The essentials: as §2

Sequence of Nuclear receptor subfamily 4 group A member 2 (Homo sapiens) (P43354 whole entry, the tested form may be a part): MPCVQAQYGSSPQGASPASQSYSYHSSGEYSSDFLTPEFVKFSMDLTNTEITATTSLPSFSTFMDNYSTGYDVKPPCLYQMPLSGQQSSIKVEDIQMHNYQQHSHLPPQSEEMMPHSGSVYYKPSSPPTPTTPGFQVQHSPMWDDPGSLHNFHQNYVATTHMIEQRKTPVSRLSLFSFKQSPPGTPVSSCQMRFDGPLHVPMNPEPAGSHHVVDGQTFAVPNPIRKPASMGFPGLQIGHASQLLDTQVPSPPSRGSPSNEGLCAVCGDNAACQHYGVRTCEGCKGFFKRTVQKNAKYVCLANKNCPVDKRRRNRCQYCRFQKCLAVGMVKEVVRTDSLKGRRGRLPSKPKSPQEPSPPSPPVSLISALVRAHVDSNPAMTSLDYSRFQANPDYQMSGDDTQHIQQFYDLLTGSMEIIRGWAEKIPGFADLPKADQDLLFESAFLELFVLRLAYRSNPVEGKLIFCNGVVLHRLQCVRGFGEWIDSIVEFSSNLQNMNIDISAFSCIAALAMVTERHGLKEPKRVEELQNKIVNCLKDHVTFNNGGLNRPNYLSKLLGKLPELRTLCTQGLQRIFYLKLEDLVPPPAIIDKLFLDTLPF

In the case of `O=C(O)[C@@H](Cc1ccccc1)Oc1ccc(-c2ccccc2)cc1`, the outcome in test [1], in test [2], in test [3], in test [4] and in test [5] was inactive.

For `O=C(O)[C@H](Cc1ccccc1)Oc1ccc(-c2ccccc2)cc1`, the Efficacy is 100% in test [1] and 120% in test [2]. Besides, the outcome in test [3], in test [4] and in test [5] was inactive.
